# ChEMBL document CHEMBL1139010, “Synthesis and SAR studies of 2-oxoquinoline derivatives as CB2 receptor inverse agonists” (J Med Chem, 2006)
# What was measured:
# [1] = biological target: Cannabinoid receptor 1 (Rattus norvegicus) (UniProt P20272); assay: […] activity at HU210-induced CB1 receptor in rat cerebellar membrane at 1 uM; assay type: functional, cell membranes; conditions: Cerebellum
# Outline: (§1)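 [³⁵S]GTPγS binding in rat cerebellar membranes, measuring block of the CB1 response to 10 nM HU-210 by ligand at 1 µM and 10 µM. Ligand alone was also tested at 10 µM for agonism. Values are means of at least three independent experiments run in duplicate, with SEM as the variability.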
# [2] = biological target: Cannabinoid receptor 1 (Rattus norvegicus) (UniProt P20272); assay: […] activity at HU210-induced CB1 receptor in rat cerebellar membrane at 10 uM; assay type: functional, cell membranes; conditions: Cerebellum; outline: as §1
# Cannabinoid receptor 2 [3] = biological target: T1, Cannabinoid receptor 2 (Homo sapiens, UniProt P34972); assay: Inhibition of [35S]GTP-gamma-S binding to human CB2 receptor expressed in CHO cells; assay type: functional, cell-based
# T1 sequence (P34972 whole entry): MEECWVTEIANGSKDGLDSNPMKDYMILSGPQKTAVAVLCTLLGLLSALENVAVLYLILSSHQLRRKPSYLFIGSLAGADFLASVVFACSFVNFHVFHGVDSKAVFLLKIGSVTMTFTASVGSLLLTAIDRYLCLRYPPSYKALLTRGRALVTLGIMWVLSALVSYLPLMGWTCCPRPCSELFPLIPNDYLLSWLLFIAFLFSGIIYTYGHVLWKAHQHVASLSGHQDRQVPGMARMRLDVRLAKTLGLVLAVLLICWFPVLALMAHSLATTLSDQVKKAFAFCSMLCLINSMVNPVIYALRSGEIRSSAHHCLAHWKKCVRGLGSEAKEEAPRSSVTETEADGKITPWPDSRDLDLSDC
# Cannabinoid receptor 2 [4] = biological target: T1, Cannabinoid receptor 2; assay: Inhibition of [35S]GTP-gamma-S binding to human CB2 receptor expressed in CHO cells relative to SR-144528; assay type: functional, cell-based
# Outline: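 Membranes from CHO cells stably expressing hCB2 (Bmax 20.4 pmol/mg; cultured with 100 µg/mL G-418). Each incubation held 5 µg protein in 55 mM Tris-HCl pH 7.4 with 1.1 mM EDTA, 100 mM NaCl, 5 mM MgCl₂, 0.5% BSA, 11 µM GDP and about 150 pM [³⁵S]GTPγS. Ligands were added in 1% ethanol or 0.5% DMSO (final). Inhibition of basal binding was expressed against 1 µM SR144528 (Imax). At least three experiments were run in duplicate, reported as mean and SEM.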
# Chain of Cannabinoid receptor 1 (Rattus norvegicus) (P20272 whole entry): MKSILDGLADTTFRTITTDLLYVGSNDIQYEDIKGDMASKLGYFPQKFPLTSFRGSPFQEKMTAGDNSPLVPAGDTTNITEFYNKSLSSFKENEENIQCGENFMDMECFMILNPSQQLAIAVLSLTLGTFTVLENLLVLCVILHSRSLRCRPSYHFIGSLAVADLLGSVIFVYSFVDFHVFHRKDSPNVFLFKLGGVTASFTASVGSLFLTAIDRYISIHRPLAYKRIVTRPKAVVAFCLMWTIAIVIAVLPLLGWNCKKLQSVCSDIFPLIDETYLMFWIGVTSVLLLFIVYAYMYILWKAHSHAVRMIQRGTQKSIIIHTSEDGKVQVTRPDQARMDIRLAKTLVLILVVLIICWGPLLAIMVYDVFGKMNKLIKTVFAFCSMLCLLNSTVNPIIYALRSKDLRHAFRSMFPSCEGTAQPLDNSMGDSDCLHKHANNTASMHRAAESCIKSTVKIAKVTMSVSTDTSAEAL
SMILES,Activity [1],Activity [2],IC50 (Cannabinoid receptor 2 [3]),Imax (Cannabinoid receptor 2 [4])
CCCCCOc1c(OC)ccc2cc(C(=O)NCCc3ccccc3)c(=O)[nH]c12,87%,61%,0.631 nM,76%
CCCCCOc1c(OC)ccc2cc(C(=O)NCCc3c[nH]c4ccccc34)c(O)nc12,94%,72%,25.1 nM,79%
CCCCCOc1c(OC)ccc2cc(C(=O)NCCc3ccc([N+](=O)[O-])cc3)c(=O)[nH]c12,,,100 nM,
CCCCCOc1c(OC)ccc2cc(C(=O)NCc3ccc(O)c(O)c3)c(=O)[nH]c12,,,3980 nM,
CCCCCOc1c(OC)ccc2cc(C(=O)Nc3ccccc3N)c(=O)[nH]c12,,,12.6 nM,
CCCCCOc1c(OC)ccc2cc(C(=O)NCc3ccc(O)c(O)c3)c(O)nc12,93%,85%,,124%
CCCCCOc1c(OC)ccc2cc(C(=O)NCCc3ccc(N)cc3)c(O)nc12,91%,74%,,97%
CCCCCOc1c(OC)ccc2cc(C(=O)NCc3ccc4c(c3)OCO4)c(=O)[nH]c12,94%,78%,,80%
CCCCCOc1c(OC)ccc2cc(C(=O)NCCc3ccc(O)cc3)c(O)nc12,92%,68%,,90%
CCCCCOc1c(OC)ccc2cc(C(=O)NCCc3ccc(Cl)cc3)c(=O)[nH]c12,95%,64%,5.01 nM,104%
CCCCCOc1c(OC)ccc2cc(C(=O)NCCc3ccc(O)cc3)c(=O)[nH]c12,,,10 nM,
CCCCCOc1c(OC)ccc2cc(C(=O)NCCc3ccc(O)c(O)c3)c(O)nc12,93%,63%,398 nM,93%
CCCCCOc1c(OC)ccc2cc(C(=O)Nc3ccccc3N)c(O)nc12,87%,82%,,82%
Cc1ccc(Cn2nc(C(=O)NC3C4(C)CCC(C4)C3(C)C)cc2-c2ccc(Cl)c(C)c2)cc1 (centres undefined),77%,53%,,100%
CCCCCOc1c(OC)ccc2cc(C(=O)NCCc3ccc(N)cc3)c(=O)[nH]c12,,,3.16 nM,
CCCCCOc1c(OC)ccc2cc(C(=O)NCCc3ccc([N+](=O)[O-])cc3)c(O)nc12,87%,65%,,61%
CCCCCOc1c(OC)ccc2cc(NC(=O)Cc3ccc4c(c3)OCO4)c(O)nc12,93%,75%,,60%
CCCCCOc1c(OC)ccc2cc(C(=O)NCCCc3ccccc3)c(=O)[nH]c12,98%,59%,0.794 nM,82%
CCCCCOc1c(OC)ccc2cc(C(=O)NCc3ccccc3)c(O)nc12,94%,79%,63.1 nM,75%
CCCCCOc1c(OC)ccc2cc(NC(=O)Cc3ccc4c(c3)OCO4)c(=O)[nH]c12,,,20 nM,
